According to ChEMBL document CHEMBL1121966, “(2R*,3S*)-1-[125I]Iodo-2,3-bis(4-hydroxyphenyl)pentane ([125I]iodonorhexestrol) and (2R*,3S*)-1-[77Br]Bromo-2,3-bis(4-hydroxyphenyl)pentane ([77Br]bromonorhexestrol), two gamma-emitting estrogens that show receptor-mediated uptake by target tissues in vivo” (1982):

Assays:
Rattus norvegicus [1] = organism: Rattus norvegicus; experiment: Percent injected dose per gram esophagus at 3h; assay type: functional
Summary of the method: (§1)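 Dual-label study in immature 25-day female Sprague-Dawley rats (ca. 50 g). Each received 2 μCi [77Br]bromo tracer (≤1.25 pmol/dose) and 2 μCi 16α-[125I]iodoestradiol (2 pmol/dose) by tail or jugular vein, in ethanol diluted with saline/rat serum 1:1. Rats were killed at 3 or 6 h; blood and 11 tissues were weighed and counted. Five rats per time point; mean ± SD.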

Rattus norvegicus [2] = organism: Rattus norvegicus; experiment: Percent injected dose per gram esophagus at 6 hr; assay type: functional; summary of the method: as §1
Rattus norvegicus [3] = organism: Rattus norvegicus; experiment: Percent injected dose per gram kidney at 1 hr; assay type: functional
Summary of the method: (§2)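 Immature (25-day, ca. 50 g) Sprague-Dawley female rats received an iv injection (jugular or tail vein) of HPLC-purified tracer in ethanol plus 0.9% NaCl/rat serum 1:1. Doses were 2 μCi [125I]iodo tracer (≤15 pmol), or 2 μCi [77Br]bromo tracer (≤1.25 pmol) with 2 μCi 16α-[125I]iodoestradiol. Animals were killed at 1 h; blood and tissues were weighed and γ-counted. Blocking: coinjected unlabeled estradiol, 9 μg (iodo) or 18 μg (bromo). Mean ± SD.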

Rattus norvegicus [4] = organism: Rattus norvegicus; experiment: Percent injected dose per gram kidney at 1 hr with unlabeled estradiol; assay type: functional; summary of the method: as §2
Rattus norvegicus [5] = organism: Rattus norvegicus; experiment: Percent injected dose per gram kidney at 3h; assay type: functional; summary of the method: as §1
Rattus norvegicus [6] = organism: Rattus norvegicus; experiment: Percent injected dose per gram liver at 1 hr; assay type: functional
Summary of the method: (§3)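 Immature (25 day) female Sprague-Dawley rats (ca. 50 g) were dosed iv (jugular or tail vein) in ethanol plus 0.9% NaCl/rat serum (1:1). Doses were 2 μCi of [125I]iodonorhexestrol (≤15 pmol/dose), or 2 μCi each of [77Br]bromonorhexestrol (≤1.25 pmol/dose) and 16α-[125I]iodoestradiol (2 pmol/dose). Rats were killed at 1, 3 or 6 h; blood and tissues were weighed and γ-counted. Thyroid weight assumed 0.005 g/100 g body weight. Mean ± SD.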

Rattus norvegicus [7] = organism: Rattus norvegicus; experiment: Percent injected dose per gram liver at 1 hr with unlabeled estradiol; assay type: functional
Summary of the method: (§4)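 Same iv biodistribution in immature female rats, killed at 1 h, with unlabeled estradiol coinjected to block receptor uptake: 9 μg with [125I]iodonorhexestrol (3 rats), 18 μg with the [77Br]bromonorhexestrol/16α-[125I]iodoestradiol pair (5 rats). Tissue and blood radioactivity were counted as % injected dose/g and tissue-to-blood ratio.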

Rattus norvegicus [8] = organism: Rattus norvegicus; experiment: Percent injected dose per gram liver at 3h; assay type: functional; summary of the method: as §3
Rattus norvegicus [9] = organism: Rattus norvegicus; experiment: Percent injected dose per gram liver at 6 hr; assay type: functional; summary of the method: as §3
Rattus norvegicus [10] = organism: Rattus norvegicus; experiment: Percent injected dose per gram lung at 1 hr; assay type: functional; summary of the method: as §3
Rattus norvegicus [11] = organism: Rattus norvegicus; experiment: Percent injected dose per gram lung at 1 hr with unlabeled estradiol; assay type: functional; summary of the method: as §4
Rattus norvegicus [12] = organism: Rattus norvegicus; experiment: Percent injected dose per gram lung at 3h; assay type: functional; summary of the method: as §3
Rattus norvegicus [13] = organism: Rattus norvegicus; experiment: Percent injected dose per gram lung at 6 hr; assay type: functional; summary of the method: as §3
Rattus norvegicus [14] = organism: Rattus norvegicus; experiment: Percent injected dose per gram spleen at 1 hr; assay type: functional; summary of the method: as §3
Rattus norvegicus [15] = organism: Rattus norvegicus; experiment: Percent injected dose per gram spleen at 1 hr with unlabeled estradiol; assay type: functional; summary of the method: as §4
Rattus norvegicus [16] = organism: Rattus norvegicus; experiment: Percent injected dose per gram spleen at 3h; assay type: functional; summary of the method: as §3
Rattus norvegicus [17] = organism: Rattus norvegicus; experiment: Percent injected dose per gram thyroid at 1 hr; assay type: functional, Thyroid gland; summary of the method: as §3
Rattus norvegicus [18] = organism: Rattus norvegicus; experiment: Percent injected dose per gram thyroid at 1 hr with unlabeled estradiol; assay type: functional, Thyroid gland; summary of the method: as §4
Rattus norvegicus [19] = organism: Rattus norvegicus; experiment: Percent injected dose per gram thyroid at 3h; assay type: functional, Thyroid gland; summary of the method: as §3
Rattus norvegicus [20] = organism: Rattus norvegicus; experiment: Percent injected dose per gram thyroid at 6 hr; assay type: functional, Thyroid gland; summary of the method: as §3
Rattus norvegicus [21] = organism: Rattus norvegicus; experiment: Percent injected dose per gram Uterus at 6 hr; assay type: functional; summary of the method: as §1
Rattus norvegicus [22] = organism: Rattus norvegicus; experiment: Percent injected dose per gram blood at 1 hr; assay type: functional; summary of the method: as §2
Rattus norvegicus [23] = organism: Rattus norvegicus; experiment: Percent injected dose per gram blood at 1 hr with unlabeled estradiol; assay type: functional; summary of the method: as §2
Rattus norvegicus [24] = organism: Rattus norvegicus; experiment: Percent injected dose per gram blood at 3h; assay type: functional; summary of the method: as §1
Rattus norvegicus [25] = organism: Rattus norvegicus; experiment: Percent injected dose per gram blood at 6 hr; assay type: functional; summary of the method: as §1
Rattus norvegicus [26] = organism: Rattus norvegicus; experiment: Percent injected dose per gram esophagus at 1 hr; assay type: functional; summary of the method: as §2
Rattus norvegicus [27] = organism: Rattus norvegicus; experiment: Percent injected dose per gram esophagus at 1 hr with unlabeled estradiol; assay type: functional; summary of the method: as §2
Rattus norvegicus [28] = organism: Rattus norvegicus; experiment: Percent injected dose per gram Muscle at 1 hr with unlabeled estradiol; assay type: functional; summary of the method: as §2
Rattus norvegicus [29] = organism: Rattus norvegicus; experiment: Percent injected dose per gram Muscle at 3h; assay type: functional; summary of the method: as §1
Rattus norvegicus [30] = organism: Rattus norvegicus; experiment: Percent injected dose per gram Muscle at 6 hr; assay type: functional; summary of the method: as §1
Rattus norvegicus [31] = organism: Rattus norvegicus; experiment: Percent injected dose per gram Ovaries at 1 hr; assay type: functional; summary of the method: as §2
Rattus norvegicus [32] = organism: Rattus norvegicus; experiment: Percent injected dose per gram Ovaries at 1 hr with unlabeled estradiol; assay type: functional; summary of the method: as §2
Rattus norvegicus [33] = organism: Rattus norvegicus; experiment: Percent injected dose per gram Ovaries at 3h; assay type: functional; summary of the method: as §1
Rattus norvegicus [34] = organism: Rattus norvegicus; experiment: Percent injected dose per gram Ovaries at 6 hr; assay type: functional; summary of the method: as §1
Rattus norvegicus [35] = organism: Rattus norvegicus; experiment: Percent injected dose per gram Uterus at 1 hr; assay type: functional; summary of the method: as §2
Rattus norvegicus [36] = organism: Rattus norvegicus; experiment: Percent injected dose per gram Uterus at 1 hr with unlabeled estradiol; assay type: functional; summary of the method: as §2
[37] = Ovary/blood distribution ratio was determined in immature female rats at 6 hr; assay type: functional; summary of the method: as §1
[38] = Ovary/blood distribution ratio was determined in immature female rats at 1 hr; assay type: functional; summary of the method: as §2
[39] = Ovary/blood distribution ratio was determined in immature female rats at 1 hr with unlabeled estradiol; assay type: functional; summary of the method: as §2
[40] = Ovary/blood distribution ratio was determined in immature female rats at 3h; assay type: functional; summary of the method: as §1

For `C[C@]12CC[C@@H]3c4ccc(O)cc4CC[C@H]3[C@@H]1C[C@@H](I)[C@@H]2O`, which Injected dose (Rattus norvegicus [1]) is on record?
Its Injected dose is 0.32%.

And the Injected dose (Rattus norvegicus [2])?
The Injected dose was 0.14%.

And the Injected dose (Rattus norvegicus [3])?
Its Injected dose is 1.48%.

And the Injected dose (Rattus norvegicus [4])?
Its Injected dose is 2.77%.

And the Injected dose (Rattus norvegicus [5])?
Its Injected dose is 0.94%.

What about the Injected dose (Rattus norvegicus [6]) of the same compound?
The Injected dose was 2.37%.

What about the Injected dose (Rattus norvegicus [7]) of the same compound?
The Injected dose was 4.91%.

And the Injected dose (Rattus norvegicus [8])?
The Injected dose was 1.96%.

And the Injected dose (Rattus norvegicus [9])?
Its Injected dose is 0.9%.

What about the Injected dose (Rattus norvegicus [10]) of the same compound?
Its Injected dose is 0.75%.

And the Injected dose (Rattus norvegicus [11])?
Its Injected dose is 1.76%.

What about the Injected dose (Rattus norvegicus [12]) of the same compound?
The Injected dose was 0.36%.

And the Injected dose (Rattus norvegicus [13])?
The Injected dose was 0.14%.

And the Injected dose (Rattus norvegicus [14])?
Its Injected dose is 0.43%.

And the Injected dose (Rattus norvegicus [15])?
Its Injected dose is 0.79%.

And the Injected dose (Rattus norvegicus [16])?
Its Injected dose is 0.18%.

What about the Injected dose (Rattus norvegicus [17]) of the same compound?
The Injected dose was 7.46%.

And the Injected dose (Rattus norvegicus [18])?
Its Injected dose is 11.9%.

And the Injected dose (Rattus norvegicus [19])?
Its Injected dose is 190.9%.

What about the Injected dose (Rattus norvegicus [20]) of the same compound?
The Injected dose was 276.6%.

And the Injected dose (Rattus norvegicus [21])?
The Injected dose was 1.57%.

And the Injected dose (Rattus norvegicus [22])?
Its Injected dose is 0.47%.

And the Injected dose (Rattus norvegicus [23])?
The Injected dose was 1.22%.

What about the Injected dose (Rattus norvegicus [24]) of the same compound?
Its Injected dose is 0.46%.

And the Injected dose (Rattus norvegicus [25])?
Its Injected dose is 0.22%.

What about the Injected dose (Rattus norvegicus [26]) of the same compound?
The Injected dose was 0.49%.

And the Injected dose (Rattus norvegicus [27])?
Its Injected dose is 1.07%.

What about the Injected dose (Rattus norvegicus [28]) of the same compound?
The Injected dose was 0.92%.

And the Injected dose (Rattus norvegicus [29])?
Its Injected dose is 0.15%.

And the Injected dose (Rattus norvegicus [30])?
Its Injected dose is 0.05%.

What about the Injected dose (Rattus norvegicus [31]) of the same compound?
The Injected dose was 4.17%.

And the Injected dose (Rattus norvegicus [32])?
The Injected dose was 2.47%.

And the Injected dose (Rattus norvegicus [33])?
The Injected dose was 1.75%.

And the Injected dose (Rattus norvegicus [34])?
Its Injected dose is 0.52%.

What about the Injected dose (Rattus norvegicus [35]) of the same compound?
The Injected dose was 9.59%.

And the Injected dose (Rattus norvegicus [36])?
Its Injected dose is 1.81%.

What about the Ratio [37] of the same compound?
The Ratio was 2.49.

What about the Ratio [38] of the same compound?
The Ratio was 3.02.

What about the Ratio [39] of the same compound?
Its Ratio is 1.36.

What about the Ratio [40] of the same compound?
Its Ratio is 2.03.
